Calls of active or inactive are those of the source. The rule behind the calls is not given here.
Assays:
HL-60 [1] = assay: The ability to induce differentiation of human promyelocytic leukemia HL-60 cell line to mature granulocyte was determined in a NBT reduction assay; IA= Inactive; type: functional, cell-based
How it was run: (§1)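 HL-60 cells in RPMI1640 with 5% FCS, ethanol stocks at 0.2 mM, final ethanol <0.5%, seeded at ~8 × 10^4 cells/mL and exposed 4 days across 5 orders of concentration. Cells were then incubated 20 min at 37 °C with an equal volume of PBS containing 0.2% NBT and 200 ng/mL TPA. Formazan-positive cells were counted (≥200 cells). ED50 from NBT data; ≥3 repeats.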

HL-60 [2] = assay: The ability to induce differentiation of HL-60 cells relative to that of retinoic acid; type: functional, Homo sapiens
How it was run: (§2)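 HL-60 cells from suspension culture in RPMI1640 with 5% FCS and antibiotics, 37 °C, 5% CO2. Compounds were dissolved in ethanol at 0.2 mM (stock), with final ethanol below 0.5%, and added to cells seeded at about 8 × 10^4 cells/mL for 4 days. Retinoic acid was run concurrently. Value is the ED50 ratio of retinoic acid to compound, with ED50 taken from NBT-reduction data.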

HL-60 [3] = assay: The ability to induce differentiation of human promyelocytic leukemia HL-60 cell line to mature granulocyte; type: functional; details: read-out: ED50 (the source's name); how it was run: as §1
HL-60 [4] = assay: Activity to differentiate HL-60 cells relative to that of retinoic acid; type: functional, Homo sapiens; how it was run: as §2
HL-60 [5] = assay: The ability to induce differentiation of human promyelocytic leukemia HL-60 cell line to mature granulocyte was determined in a NBT reduction assay; NA means inactive.; type: functional, cell-based; how it was run: as §1
HL-60 [6] = assay: The ability to induce differentiation of human promyelocytic leukemia HL-60 cell line to mature granulocyte was determined in a NBT reduction assay; IA= Inactive at >10e-6; type: functional, cell-based; how it was run: as §1
HL-60 [7] = assay: The ability to induce differentiation of human promyelocytic leukemia HL-60 cell line to mature granulocyte was determined in a NBT reduction assay; Maximum cellular response to compound is less than half of that of retinoic acid.; type: functional; details: read-out: ED50 (the source's name); how it was run: as §1

Row | EC50 (HL-60 [3]) [nM] | Compound | Relative activity (HL-60 [2]) | other results
1 | – | CCc1ccc(C2(C)OC2c2ccc(C(=O)O)cc2)cc1CC (stereo unspecified) | – | ED50 (HL-60 [1]): inactive
2 | 130 | CC1(C)CCOc2ccc(/N=N/c3ccc(C(=O)O)cc3)cc21 | 3.5 | –
3 | > 10000 | CC(C)c1ccc(/N=N/c2ccc(C(=O)O)cc2)cc1 | <0.1 | –
4 | – | C/C(=C\c1ccc(C(=O)O)cc1)c1ccc(C)c(C)c1 | – | ED50 (HL-60 [1]): inactive
5 | 130 | CC1(C)CCC(C)(C)c2cc(CCc3ccc(C(=O)O)cc3)ccc21 | 2.7 | –
6 | 13 | C/C(=C\c1ccc(C(=O)O)cc1)c1ccc(C(C)C)c(C(C)C)c1 | – | Relative activity (HL-60 [4]): 15
7 | – | O=C(O)c1ccc(/N=N/c2ccccc2)cc1 | – | ED50 (HL-60 [1]): inactive
8 | – | O=C(O)c1ccc(/C=C/c2ccccc2)cc1 | – | ED50 (HL-60 [5]): inactive
9 | 0.2 | CC1(C)CCC(C)(C)c2cc3c(cc21)CC/C3=C\c1ccc(C(=O)O)cc1 | 570 | –
10 | – | CC(C)(C)c1ccc(/C=C/c2ccc(C(=O)O)cc2)cc1 | – | ED50 (HL-60 [1]): inactive
11 | > 10000 | CC(C)c1ccc(/N=N/c2ccc(C(=O)O)cc2)c(C(C)C)c1 | <0.1 | –
12 | – | CC(C)(C)c1cccc(/C=C/c2ccc(C(=O)O)cc2)c1 | 13 | –
13 | 0.25 | CC1(C)CCC(C)(C)c2cc(/N=[N+](\[O-])c3ccc(C(=O)O)cc3)ccc21 | 1960 | –
14 | 210 | CC1(C)CCSc2ccc(/N=N/c3ccc(C(=O)O)cc3)cc21 | 2.1 | –
15 | – | CC(C)c1ccccc1/N=N/c1ccc(C(=O)O)cc1 | – | ED50 (HL-60 [1]): inactive
16 | 4.3 | CC1(C)CCC(C)(C)c2cc(C3OC3c3ccc(C(=O)O)cc3)ccc21 (stereo unspecified) | 22 | –
17 | 2.3 | CC(C)c1ccc(/N=N/c2ccc(C(=O)O)cc2)cc1C(C)C | 39 | –
18 | 220 | CCc1ccc(/N=N/c2ccc(C(=O)O)cc2)cc1CC | 0.53 | –
19 | – | C/C(=C\c1ccc(C(=O)O)cc1)c1ccc(C(C)(C)C)cc1 | – | ED50 (HL-60 [1]): inactive
20 | 400 | CC(C)(C)c1cccc(/N=N/c2ccc(C(=O)O)cc2)c1 | 0.36 | –

Row | EC50 (HL-60 [3]) [nM] | Compound | Relative activity (HL-60 [2]) | other results
21 | 130 | CC1(C)CCC(C)(C)c2cc(C3(C)OC3c3ccc(C(=O)O)cc3)ccc21 (stereo unspecified) | 0.65 | –
22 | – | CC(C)c1ccc(C(C)C)c(/N=N/c2ccc(C(=O)O)cc2)c1 | – | ED50 (HL-60 [1]): inactive
23 | 130 | O=C(O)c1ccc(/N=N/c2cccc(C3CCCCC3)c2)cc1 | 0.68 | –
24 | – | CCc1cccc(/N=N/c2ccc(C(=O)O)cc2)c1 | <0.1 | ED50 (HL-60 [6]): inactive
25 | – | CC1(C)CCC(C)(C)c2cc3c(cc21)C=C(c1ccc(C(=O)O)cc1)C3 | – | EC50 (HL-60 [7]): 6.6 nM
26 | 2.4 | CC1=C(/C=C/C(C)=C/C=C/C(C)=C/C(=O)O)C(C)(C)CCC1 [TRETINOIN] | 100 | –
27 | 87 | CCc1ccc(/C(C)=C/c2ccc(C(=O)O)cc2)cc1CC | 2.2 | –
28 | 410 | CC(C)c1cc(/N=N/c2ccc(C(=O)O)cc2)cc(C(C)C)c1 | 0.22 | –
29 | 380 | CC(C)c1cccc(/N=N/c2ccc(C(=O)O)cc2)c1 | 0.29 | –
30 | 2.5 | C/C(=C\c1ccc(C(=O)O)cc1)c1ccc2c(c1)C(C)(C)CCC2(C)C | 90 | –
31 | – | Cc1cccc(/N=N/c2ccc(C(=O)O)cc2)c1 | – | ED50 (HL-60 [1]): inactive
32 | – | CC1(C)CCC(C)(C)c2cc(/N=N/c3ccc(C(=O)O)cc3)ccc21 | 130 | –
33 | 31 | CC1(C)CCC(C)(C)c2cc(/C(=C/c3ccc(C(=O)O)cc3)C(F)(F)F)ccc21 | 5.7 | –
34 | > 1000 | CC(C)(C)c1ccc(C2OC2c2ccc(C(=O)O)cc2)cc1 (stereo unspecified) | < 0.01 | –
35 | > 10000 | O=C(O)c1ccc(/N=N/c2cccc(-c3ccccc3)c2)cc1 | <0.1 | –
36 | 1.3 | CC1(C)CCC(C)(C)c2cc3oc(-c4ccc(C(=O)O)cc4)cc3cc21 | 120 | –
37 | 0.5 | CC1(C)CCC(C)(C)c2cc(/C=C/c3ccc(C(=O)O)cc3)ccc21 | 260 | –
38 | 140 | CC1(C)CCC(C)(C)c2cc(C(=O)C(=O)c3ccc(C(=O)O)cc3)ccc21 | 3.9 | –
39 | > 1000 | CC(C)(C)c1cccc(C2OC2c2ccc(C(=O)O)cc2)c1 (stereo unspecified) | < 0.01 | –

From ChEMBL document CHEMBL1124463, “Retinobenzoic acids. 3. Structure-activity relationships of retinoidal azobenzene-4-carboxylic acids and stilbene-4-carboxylic acids” (1989)
